Only some compounds are listed: those with a hit (about 1.8% of all), similar ones and a draw of the others.
DDE Tn7 FP inh: disrupts Tn7 cyclic peptide binding to fibrin D-Dimer-E complex | P02675 | FP displacement of FITC-Tn7 peptide from fibrin DD(E); 0% = median of compound wells per plate | inhibition, % at 8.3 µM | 370,000 tested, 0.13% active | AID 720508;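 active = inhibition above the mean of compounds falling within the control limits plus 3 SD of them, cut at about 14% in these data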;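 note: 0% = plate median of compound wells and 100% = 10 µM Aha-Tn7 peptide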
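Test system – human fibrin DD(E) · Times – 10 min preincubation, 3 h with tracer, room temperature · Detection – fluorescence polarization of the labelled Tn7 tracer · Measure – percent inhibition normalized to high-control wells · Benchmarks – high control wells with 10 µM unlabelled Aha-Tn7 peptide (full inhibition) · Repeats – singlicate testing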
TCR CD3 inh: human TCR-CD3 binding inhibition; TAMRA-labeled TCR probe fluorescence, biochemical; inhibition, % at 9.4 µM; 360,000 tested, 0.37% active; AID 651800;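 note: recombinant mutant TCR 2C K166C tagged with TAMRA read by polarization; 0% = receptor in buffer alone and 100% = receptor with positive control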
DDE Tn6 FP inh: disrupts Tn6 cyclic peptide binding to fibrin D-Dimer-E complex; Fibrin DD(E) TRITC-Tn6 fluorescence polarization displacement; inhibition, % at 8.3 µM; 370,000 tested, 0.21% active;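 active = inhibition above a per-campaign cutoff: mean of compounds within control limits plus 3 SD, cut at about 15% in these data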;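 note: 0% = median of all compound wells on the plate and 100% = blocking peptide control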
mABHD4 FP: inhibitors of mouse ABHD4. Q8VD66. purified mABHD4, FP-Rh probe fluorescence polarization. inhibition, % at 8.92 µM. 370,000 tested, 0.54% active. AID 720543;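 active = inhibition exceeding the mean over every tested compound plus 3 SD, cut at about 30% in these data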;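 note: 0% = plate median of compound wells and 100% = S159A mutant with DMSO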
Target sequence (Q8VD66 whole entry, looked up): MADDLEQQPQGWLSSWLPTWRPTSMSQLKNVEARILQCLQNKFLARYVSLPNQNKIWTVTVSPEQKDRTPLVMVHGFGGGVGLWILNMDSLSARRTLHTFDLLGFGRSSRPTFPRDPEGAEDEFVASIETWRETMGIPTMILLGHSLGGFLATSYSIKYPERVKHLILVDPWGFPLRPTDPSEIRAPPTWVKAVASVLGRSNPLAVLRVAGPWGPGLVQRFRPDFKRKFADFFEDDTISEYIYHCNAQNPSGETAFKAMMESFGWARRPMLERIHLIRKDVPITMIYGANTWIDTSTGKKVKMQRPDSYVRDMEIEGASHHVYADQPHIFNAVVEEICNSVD
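Doses – 8.92 µM, single dose · Material – wild-type mouse ABHD4 protein · Replication – single well per compound (singlicate) · Measure – percent inhibition of probe binding, normalized to plate controls · Schedule – 45 min compound pre-incubation plus 60 min probe step, 25 °C · Detection – fluorescence polarization with parallel and perpendicular emission, 525/598 nm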
SIAE primary: blocks human sialic acid acetylesterase. SIAE FP-Rh probe binding, fluorescence polarization. inhibition, % at 9.66 µM. 370,000 tested, 0.69% active;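 active = inhibition above a cutoff: mean of compounds within the control limits plus 3 SD of those, cut at about 17% in these data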;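 note: 0% = plate median of compound wells and 100% = probe without SIAE protein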
HTRA1 inhibitor: inhibitors of human serine peptidase HTRA1. inhibition, % at 5.96 µM. Q92743. AID 504803. 340,000 tested, 0.5% active. recombinant HTRA1, FP-rhodamine activity-based probe, fluorescence polarization; in the data active = inhibition above about 36%;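 note: 0% = enzyme with DMSO and 100% = wells lacking enzyme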
Target sequence (Q92743 whole entry, looked up): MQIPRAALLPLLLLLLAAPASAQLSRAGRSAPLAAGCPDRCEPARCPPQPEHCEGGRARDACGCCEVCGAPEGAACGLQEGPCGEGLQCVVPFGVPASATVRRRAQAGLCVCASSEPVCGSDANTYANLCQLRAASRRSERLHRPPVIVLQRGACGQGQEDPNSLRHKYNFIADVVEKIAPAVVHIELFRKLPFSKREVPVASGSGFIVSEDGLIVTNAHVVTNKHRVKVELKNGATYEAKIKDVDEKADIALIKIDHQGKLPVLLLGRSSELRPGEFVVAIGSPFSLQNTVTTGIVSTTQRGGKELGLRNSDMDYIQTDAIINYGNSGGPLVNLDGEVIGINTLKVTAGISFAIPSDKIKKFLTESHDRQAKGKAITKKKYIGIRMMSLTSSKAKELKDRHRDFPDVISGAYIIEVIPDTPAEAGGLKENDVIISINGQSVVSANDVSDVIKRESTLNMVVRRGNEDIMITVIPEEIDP
HTRA1 conf: confirmation of human HTRA1 inhibitors; shares compounds with HTRA1 inhibitor; recombinant HTRA1, FP-rhodamine activity-based probe, fluorescence polarization; inhibition, % at 5.96 µM; 1,600 tested, 66% active; AID 540248;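 active = mean inhibition over three repeats above a set limit taken from the earlier primary screen, cut at about 37% in these data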;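 note: 0% = HTRA1 with DMSO and 100% = wells lacking HTRA1; inhibitors block probe binding so polarization drops and inhibition rises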
BSA TAMRA ctr: interferes with TAMRA-BSA probe, flagging TCR-CD3 hits; 1,200 tested, 10% active; TAMRA-labeled BSA probe fluorescence counterscreen; inhibition, % at 9.4 µM; shares compounds with TCR CD3 inh; in the data active = inhibition above about 23%;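 note: 0% = buffer low control and 100% = reference high control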
TCR-CD3 inh conf: TCR-CD3 interaction inhibition, confirmation | shares compounds with TCR CD3 inh | TAMRA-labeled TCR probe fluorescence binding assay | inhibition, % at 9.4 µM | 1,200 tested, 48% active | AID 652036
Tn6 DDE ctr: counter-screen hit for Tn6 peptide-fibrin DD(E) binding disruption. TRITC-Tn6 fluorescence polarization displacement; 0% = median of compound wells, not DMSO. shares compounds with DDE Tn6 FP inh. 680 tested, 2% active. AID 720621. inhibition, % at 8.3 µM;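 active = inhibition above the mean of test compounds lying between the control limits plus 3 SD of those, cut at about 14% in these data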;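 note: 0% = median of compound wells and 100% = wells with Aha-Tn7 blocking peptide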
Tn6 DDE conf: confirmation of inhibitors of Tn6 binding to human fibrin DD(E); FP displacement of TRITC-Tn6 peptide from DD(E); 0% = per-plate median of test wells; 680 tested, 10% active; shares compounds with DDE Tn6 FP inh; inhibition, % at 8.3 µM;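 active = inhibition above the mean of compounds lying within the control limits plus 3 SD, cut at about 16% in these data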;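 note: 100% = high control wells holding a competing inhibitor peptide at 10 µM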
ABHD4 confirm: ABHD4 (mouse) inhibition, FP confirmation; shares compounds with mABHD4 FP; purified mABHD4, FP-Rh probe fluorescence polarization; inhibition, % at 8.92 µM; 1,800 tested, 55% active;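 active = mean inhibition across replicates above the hit cutoff set in the primary screen, cut at about 30% in these data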;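 note: 0% = wild-type ABHD4 with DMSO and 100% = catalytically dead S159A mutant with DMSO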
SIAE confirm: confirmation of human SIAE inhibitors; SIAE FP-Rh activity-based probe, fluorescence polarization; AID 1117263; inhibition, % at 9.66 µM; shares compounds with SIAE primary; 2,300 tested, 13% active;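 active = mean inhibition of the replicates above the hit cutoff set in the primary screen, cut at about 17% in these data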;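 note: 0% = SIAE with DMSO and probe and 100% = probe without SIAE; inhibitors lower polarization as more probe stays unbound to SIAE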
Starred values were filed as active, the others as inactive; nt = no result shown. Cut-off read from the data, not from the text of the source, unless noted: active = inhibition above about 19%; inactive = the rest.

SMILES	DDE Tn7 FP inh	TCR CD3 inh	DDE Tn6 FP inh	mABHD4 FP	SIAE primary	HTRA1 inhibitor	HTRA1 conf	ABHD4 confirm	SIAE confirm	others
O=[N+]([O-])c1cc([N+](=O)[O-])c2c(=Nc3ccccc3)n(-c3ccccc3)n(O)c2c1	1.1	26.4*	10.6	55.5*	25.0*	42.2*	47.9*	48.0*	10.9
CCn1nc([N+](=O)[O-])c(C(C#N)c2nc3cc(C(F)(F)F)ccc3s2)c(Cl)c1=O (stereo not drawn)	6.7	0.8	-6.1	85.1*	22.7*	79.4*	76.3*	101.0*	18.2*
CCOC(=O)[C@]12CCC=C1N(Cc1ccc3c(c1)OCO3)C(=O)[C@H](CC(=O)N1CCOCC1)C2	-0.3	-0.4	2.0	2.0	-0.9	nt	nt	nt	nt
COC(=O)C1=C(C)N(Cc2ccccc2)C(=S)NC1c1ccc(Cl)cc1 (stereo not drawn)	9.8	0.7	8.4	-6.7	-11.4	nt	nt	nt	nt
CSc1nsc(/C=C/Nc2ccc(O)cc2C)c1C#N	0.4	26.9*	12.9	59.3*	43.0*	74.2*	-9.8	6.8	20.8*	BSA TAMRA ctr=7.8;TCR-CD3 inh conf=4.3
CSCCC(NC(=O)OCc1ccccc1)C(=O)NCc1cccnc1 (stereo not drawn)	-3.3	-0.1	-9.5	1.6	5.4	2.6	nt	nt	nt
Cc1c(S(=O)(=O)N2CCN(c3cccc(Cl)c3)CC2)c(=O)n(C)c(=O)n1C	-0.1	3.5	-5.6	-3.7	-5.7	4.4	nt	nt	nt
O=C(c1ccccc1)N1N=C(C(F)(F)F)CC1(O)c1ccc(F)cc1 (stereo not drawn)	-0.1	-9.9	-0.9	-18.9	1.5	-4.7	nt	nt	nt
COc1cccc(OCC(C)CN2CCC(C(O)(c3ccccc3)c3ccccc3)CC2)c1 (stereo not drawn)	-1.2	nt	4.8	6.2	-3.0	nt	nt	nt	nt
CN(C(=S)Nc1ccc(Oc2ccccc2)cc1)c1ccc(O)cc1	-9.1	1.7	1.7	34.8*	20.8*	44.5*	-13.3	6.0	-2.5
O=Nc1c(O)c2ccccc2c2ccccc12	-4.2	0.5	3.0	50.6*	29.9*	61.5*	78.1*	57.9*	24.4*
O=[N+]([O-])c1cccc(N/N=C/c2cccc(O)c2O)c1	-4.6	7.4	-10.6	36.5*	23.3*	59.7*	73.9*	34.1*	-6.1
Cc1cc(C)cc(NC(=O)CSc2nnc(-c3cc(C)[nH]n3)n2N)c1	7.0	0.7	-3.2	0.2	-1.7	-1.1	nt	nt	nt
Cn1cccc1/C=N/NC(=O)c1cc2ccccc2cc1O	1.3	-2.3	-0.2	13.1	17.2*	40.2*	28.8	nt	1.0
N#C/C(=C/c1ccc(N2CCCCC2)o1)C(=O)Nc1ccc2ccccc2c1	-10.3	0.8	13.9	13.7	20.8*	36.5*	39.5*	nt	2.9
O=C(NCCc1ccc(F)cc1)C1CCC(=O)N(CC2CCCCC2)C1 (stereo not drawn)	-2.0	4.2	-4.5	0.4	5.2	-2.5	nt	nt	nt
CCc1nc2ccc(C(=O)NCCCn3ccnc3)cn2c1N(C)Cc1cccs1	-5.8	-0.1	-1.6	0.9	2.3	nt	nt	nt	nt
O=C(c1cccs1)N1C[C@H](O)[C@@H](n2cc(-c3ccc(F)cc3)nn2)C[C@@H]1c1ccccc1	2.2	-2.4	-8.4	-0.7	-1.1	-9.7	nt	nt	nt
S=C(Nc1ccc(Nc2ccccc2)cc1)Nc1ccccn1	-9.7	-0.1	-1.1	6.2	31.6*	37.9*	39.6*	nt	2.6
Cc1ccc2oc(C(=O)NCC3CCOCC3)c(C)c2c1	6.5	9.2	7.0	-0.1	-1.1	-1.5	nt	nt	nt
C=C(C)CSc1nc2sc(C)c(C)c2c(=O)n1C	2.6	nt	9.5	6.0	-1.4	nt	nt	nt	nt
COc1ccc(C(=O)CSc2nnc(-c3ccco3)c(-c3ccco3)n2)cc1	-3.5	16.0	-3.3	19.3	18.9*	36.7*	-3.8	nt	6.8
O=[N+]([O-])c1cc(Br)c(O)c(C=Nc2ccc(N3CCOCC3)cc2)c1	3.3	48.6*	13.0	45.5*	28.6*	40.3*	0.5	6.7	-1.9
CN(/N=C/c1ccc(O)cc1O)c1ncc(C(F)(F)F)cc1Cl	-2.9	-4.7	-1.8	7.3	18.7*	56.4*	88.9*	nt	2.1
Oc1ccc(CCNc2c3ccccc3nc3ccccc23)cc1O	-0.1	21.0*	-5.2	23.0	19.4*	62.2*	83.8*	nt	28.7*
SMILES	DDE Tn7 FP inh	TCR CD3 inh	DDE Tn6 FP inh	mABHD4 FP	SIAE primary	HTRA1 inhibitor	HTRA1 conf	ABHD4 confirm	SIAE confirm	others
CCCOc1ccc(NC(=O)CCC(=O)NC(C)c2ccccc2)cc1 (stereo not drawn)	2.8	-7.0	3.4	-1.2	-3.3	7.2	nt	nt	nt
O=S(=O)(Nc1ccc(N=Nc2ccc(O)c3ccccc23)cc1)c1ccccc1	2.0	1.8	-11.2	-2.5	35.9*	44.2*	30.9	nt	-38.0
C[C@@]12C(=O)N(c3cccc(F)c3)C(=O)N1[C@@H]1c3ccccc3OC[C@@H]1[C@H]2c1ccccc1	-2.2	-2.3	2.1	-27.4	-0.4	-24.7	nt	nt	nt
Cc1cc2cc(CNS(=O)(=O)c3ccccc3)ccc2n1C	7.7	50.3*	59.8*	37.0*	17.5*	51.3*	25.4	3.9	-0.4	BSA TAMRA ctr=7.1;TCR-CD3 inh conf=18.7;Tn6 DDE ctr=2.4;Tn6 DDE conf=5.2
CC(=O)Nc1ccc(S(=O)(=O)NC2=C(N3CCN(c4ccc(F)cc4)CC3)C(=O)c3ccccc3C2=O)cc1	4.0	-0.1	-4.8	22.1	25.2*	55.5*	71.0*	nt	23.8*
CCOC(=O)c1c(C)oc2c1c(CN1CCN(CCO)CC1)c(O)c1ccccc12	-2.7	6.2	1.2	17.1	5.8	2.1	nt	nt	nt
C/C(=N\NC(=O)c1cc2ccccc2cc1O)c1ccc(C)o1	-4.2	1.0	-13.6	28.0	23.7*	46.8*	22.9	nt	-1.5

Assay outcomes from PubChem BioAssay.
